Reference: ChEMBL document CHEMBL1148460, “Interaction of cycloSal-pronucleotides with cholinesterases from different origins. A structure-activity relationship” (J Med Chem, 2004)

Experiments:
Cholinesterase [1] = biological target: Cholinesterase (Mus musculus, UniProt Q03311); assay: Inhibitory activity towards mouse butyrylcholinesterase
How it was run: (§1)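 Modified Rappaport assay following acetylcholine chloride hydrolysis to acetic acid, with m-nitrophenol indicator in phosphate buffer at pH 7.8 and NaCl. The compound is added in DMSO, and the reaction is started with serum (human, mouse or calf). A420 is read at 25 °C at 0 and 5 min. Final inhibitor is 0.1, 0.5, 1, 5, 10, 30 and 50 µM. IC50 is interpolated from ΔE plots in the pseudolinear region.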

Cholinesterase [2] = biological target: Cholinesterase (Homo sapiens, UniProt P06276); assay: Inhibitory activity towards human butyrylcholinesterase; how it was run: as §1
Cholinesterase (Homo sapiens, UniProt P06276), sequence (P06276 whole entry): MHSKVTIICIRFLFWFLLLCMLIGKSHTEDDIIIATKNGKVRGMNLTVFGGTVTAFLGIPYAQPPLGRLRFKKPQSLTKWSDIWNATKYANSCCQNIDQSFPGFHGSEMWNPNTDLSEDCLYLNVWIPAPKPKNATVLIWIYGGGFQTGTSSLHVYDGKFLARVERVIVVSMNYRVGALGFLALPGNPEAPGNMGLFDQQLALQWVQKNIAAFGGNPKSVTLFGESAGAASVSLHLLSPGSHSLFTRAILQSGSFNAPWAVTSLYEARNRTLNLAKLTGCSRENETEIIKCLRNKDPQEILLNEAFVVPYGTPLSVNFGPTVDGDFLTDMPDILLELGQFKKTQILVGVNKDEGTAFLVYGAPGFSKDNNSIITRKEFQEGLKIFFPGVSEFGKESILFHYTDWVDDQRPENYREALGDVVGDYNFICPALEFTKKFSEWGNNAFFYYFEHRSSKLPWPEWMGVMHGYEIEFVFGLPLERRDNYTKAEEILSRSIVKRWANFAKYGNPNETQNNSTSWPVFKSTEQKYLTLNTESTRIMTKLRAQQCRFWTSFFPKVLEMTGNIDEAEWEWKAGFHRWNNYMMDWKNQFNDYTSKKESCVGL

Acetylcholinesterase [3] = biological target: T1, Acetylcholinesterase (Bos taurus, UniProt P23795); assay: Inhibitory activity towards beef erythrocytes acetylcholinesterase
T1 sequence (P23795 whole entry): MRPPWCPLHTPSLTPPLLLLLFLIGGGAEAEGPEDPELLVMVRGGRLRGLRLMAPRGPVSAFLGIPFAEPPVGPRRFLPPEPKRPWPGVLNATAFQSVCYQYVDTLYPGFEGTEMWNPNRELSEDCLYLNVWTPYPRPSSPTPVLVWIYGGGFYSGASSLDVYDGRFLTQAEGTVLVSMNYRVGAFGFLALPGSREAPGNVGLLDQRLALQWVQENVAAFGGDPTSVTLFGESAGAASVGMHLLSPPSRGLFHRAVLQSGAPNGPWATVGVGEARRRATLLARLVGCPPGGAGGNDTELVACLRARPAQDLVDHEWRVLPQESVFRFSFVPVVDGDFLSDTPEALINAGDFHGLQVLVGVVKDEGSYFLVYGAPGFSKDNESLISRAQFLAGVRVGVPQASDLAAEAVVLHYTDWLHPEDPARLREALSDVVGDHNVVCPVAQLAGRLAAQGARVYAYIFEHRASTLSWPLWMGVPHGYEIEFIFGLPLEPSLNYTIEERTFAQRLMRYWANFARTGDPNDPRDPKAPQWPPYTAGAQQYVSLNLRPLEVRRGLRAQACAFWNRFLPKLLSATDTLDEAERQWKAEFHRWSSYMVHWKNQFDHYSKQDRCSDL

CCRF-CEM [4] = assay: Anti-HIV-1 activity tested in human lymphocytic CEM cells; type: functional, cell-based
Acetylcholinesterase [5] = biological target: Acetylcholinesterase (Electrophorus electricus, UniProt O42275); assay: Inhibitory activity towards Electrophorus electricus acetylcholinesterase
Acetylcholinesterase (Electrophorus electricus, UniProt O42275), sequence (O42275 whole entry): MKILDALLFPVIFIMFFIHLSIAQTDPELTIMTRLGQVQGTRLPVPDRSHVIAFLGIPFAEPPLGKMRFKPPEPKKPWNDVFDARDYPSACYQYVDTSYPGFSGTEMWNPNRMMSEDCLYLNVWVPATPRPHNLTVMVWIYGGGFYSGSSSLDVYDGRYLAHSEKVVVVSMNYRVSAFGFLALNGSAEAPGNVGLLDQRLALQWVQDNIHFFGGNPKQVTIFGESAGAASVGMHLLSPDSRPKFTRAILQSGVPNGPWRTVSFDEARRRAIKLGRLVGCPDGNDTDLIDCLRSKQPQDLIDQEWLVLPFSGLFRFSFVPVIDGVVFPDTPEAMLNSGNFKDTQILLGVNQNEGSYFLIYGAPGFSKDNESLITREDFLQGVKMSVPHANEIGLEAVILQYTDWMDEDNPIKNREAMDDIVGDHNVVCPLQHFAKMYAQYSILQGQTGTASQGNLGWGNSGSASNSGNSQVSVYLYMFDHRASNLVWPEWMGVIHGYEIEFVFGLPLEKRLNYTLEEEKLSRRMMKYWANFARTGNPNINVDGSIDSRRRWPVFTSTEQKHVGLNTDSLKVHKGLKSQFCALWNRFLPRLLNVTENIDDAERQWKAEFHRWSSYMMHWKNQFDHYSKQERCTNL

Acetylcholinesterase [6] = biological target: T1, Acetylcholinesterase; assay: Inhibitory activity towards calf serum acetylcholinesterase; how it was run: as §1
Human gammaherpesvirus 4 = assay: Anti-EBV activity blocking EBV-DNA synthesis; type: functional, organism-based
L1210 = assay: Antitumor activity tested in L1210 cells; type: functional, cell-based; settings: Mus musculus
Vero = assay: Anti-HSV-1 activity tested in Vero cells; type: functional, cell-based; settings: Chlorocebus sabaeus
CCRF-CEM [7] = assay: Anti-HIV-2 activity tested in human lymphocytic CEM cells; type: functional, cell-based
[8] = Half-life was determined; type: ADME; settings: human

Cholinesterase (Mus musculus, UniProt Q03311), sequence (Q03311 whole entry): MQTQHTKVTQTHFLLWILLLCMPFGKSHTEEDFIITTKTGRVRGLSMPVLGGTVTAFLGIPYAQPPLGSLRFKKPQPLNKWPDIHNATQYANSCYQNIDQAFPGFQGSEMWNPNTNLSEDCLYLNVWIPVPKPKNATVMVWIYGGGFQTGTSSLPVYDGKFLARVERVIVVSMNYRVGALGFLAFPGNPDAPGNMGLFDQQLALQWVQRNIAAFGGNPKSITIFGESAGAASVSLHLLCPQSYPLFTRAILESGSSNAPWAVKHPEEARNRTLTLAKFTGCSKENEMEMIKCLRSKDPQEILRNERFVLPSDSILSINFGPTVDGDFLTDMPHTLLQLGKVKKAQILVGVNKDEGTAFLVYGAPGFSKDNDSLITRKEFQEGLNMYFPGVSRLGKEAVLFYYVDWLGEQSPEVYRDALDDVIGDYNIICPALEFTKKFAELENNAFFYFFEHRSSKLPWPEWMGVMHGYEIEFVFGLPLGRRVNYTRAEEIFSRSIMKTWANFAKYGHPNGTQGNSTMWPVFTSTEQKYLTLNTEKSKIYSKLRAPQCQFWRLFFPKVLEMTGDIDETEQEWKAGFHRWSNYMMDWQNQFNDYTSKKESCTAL

| SMILES | IC50 (Cholinesterase [2]) [µM] | EC50 (CCRF-CEM [4]) [µM] | IC50 (Acetylcholinesterase [5]) [µM] | other results |
| --- | --- | --- | --- | --- |
| Cc1cccc2c1OP(=O)(OCC1OC(n3cc(C)c(=O)[nH]c3=O)CC1N=[N+]=[N-])OC2 (stereo unspecified) | 40 | 0.006 | > 50 | IC50 (Cholinesterase [1]): > 50 µM; IC50 (Acetylcholinesterase [3]): > 50 µM; IC50 (Acetylcholinesterase [6]): > 50 µM |
| Cc1cccc2c1OP(=O)(OCC1C=CC(n3cnc4c(N)ncnc43)O1)OC2 (stereo unspecified) | 1.2 | 0.065 | > 50 | IC50 (Cholinesterase [1]): 10.5 µM; IC50 (Acetylcholinesterase [3]): > 50 µM; IC50 (Acetylcholinesterase [6]): > 50 µM |
| Cc1cccc2c1OP(=O)(OC[C@@H]1C[C@H](F)[C@H](n3cnc4c(N)ncnc43)O1)OC2 (stereo partly specified) | 5 | – | > 50 | IC50 (Cholinesterase [1]): > 50 µM; IC50 (Acetylcholinesterase [3]): > 50 µM; IC50 (Acetylcholinesterase [6]): > 50 µM |
| Cc1cccc2c1OP(=O)(OC[C@H]1O[C@@H](N3CC(/C=C/Br)C(=O)NC3=O)C[C@@H]1O)OC2 (stereo partly specified) | > 50 | – | > 50 | EC50 (Human gammaherpesvirus 4): 4.1 µM |
| Cc1cccc2c1O[P@](=O)(OC[C@H]1OC(n3cc(F)c(=O)[nH]c3=O)C[C@@H]1O)OC2 (single isomer, unassigned) | > 50 | – | > 50 | EC50 (L1210): 0.044 µM |
| Cc1cn(C2C=CC(COP3(=O)OCc4cccc(CCC(=O)O)c4O3)O2)c(=O)[nH]c1=O (stereo unspecified) | > 50 | 0.19 | > 50 | – |
| Cc1cccc2c1OP(=O)(OCC1C=CC(n3cnc4c(O)nc(N)nc43)C1)OC2 (stereo unspecified) | 2.5 | 0.47 | > 50 | – |
| Cc1cccc2c1OP(=O)(OCC1CCC(n3cnc4c(N)ncnc43)O1)OC2 (stereo unspecified) | 0.91 | 0.047 | > 50 | IC50 (Cholinesterase [1]): 2.35 µM; IC50 (Acetylcholinesterase [3]): > 50 µM; IC50 (Acetylcholinesterase [6]): > 50 µM |
| Cc1cccc2c1O[P@](=O)(OC[C@@H]1C=CC(n3cc(C)c(=O)[nH]c3=O)O1)OC2 (single isomer, unassigned) | 0.24 | 0.42 | > 50 | IC50 (Cholinesterase [1]): ≥ 5 µM; IC50 (Acetylcholinesterase [3]): > 50 µM; IC50 (Acetylcholinesterase [6]): > 50 µM |
| Cc1cn(C2C=C[C@@H](CO[P@]3(=O)OCc4cccc(C(C)(C)C)c4O3)O2)c(=O)[nH]c1=O (single isomer, unassigned) | 2.6 | 0.6 | > 50 | – |
| Cc1cccc2c1O[P@@](=O)(OC[C@@H](CO)OCn1cnc3c(O)nc(N)nc31)OC2 | > 50 | – | > 50 | EC50 (Human gammaherpesvirus 4): 3.29 µM |
| Cc1cn(C2C=CC(COP3(=O)OCc4cccc(-c5ccccc5)c4O3)O2)c(=O)[nH]c1=O (stereo unspecified) | 0.35 | 0.13 | > 50 | – |
| CCC(C)c1cccc2c1OP(=O)(OCC1C=CC(n3cc(C)c(=O)[nH]c3=O)O1)OC2 (stereo unspecified) | 2 | 0.08 | > 50 | – |
| Cc1cccc2c1OP(=O)(OC[C@H]1O[C@@H](n3cc(F)c(=O)[nH]c3=O)C[C@@H]1O)OC2 (stereo partly specified) | > 50 | – | > 50 | IC50 (L1210): 0.04 µM |
| Cc1cccc2c1OP(=O)(OCCOCn1cnc3c(O)nc(N)nc31)OC2 (stereo unspecified) | > 50 | – | > 50 | EC50 (Vero): 0.15 µM |
| COC(=O)CCc1cccc2c1OP(=O)(OCC1C=CC(n3cc(C)c(=O)[nH]c3=O)O1)OC2 (stereo unspecified) | 2.7 | 0.16 | > 50 | – |
| Cc1cn(C2C=CC(COP3(=O)OCc4cccc(CCC(=O)OC(C)(C)C)c4O3)O2)c(=O)[nH]c1=O (stereo unspecified) | 3.4 | – | > 50 | EC50 (CCRF-CEM [7]): 0.33 µM |

| SMILES | IC50 (Cholinesterase [2]) [µM] | EC50 (CCRF-CEM [4]) [µM] | IC50 (Acetylcholinesterase [5]) [µM] | other results |
| --- | --- | --- | --- | --- |
| Cc1cccc2c1OP(=O)(OCC1CCC(n3cc(C)c(=O)[nH]c3=O)O1)OC2 (stereo unspecified) | 1 | 4.3 | > 50 | – |
| Cc1cn(C2C=CC(COP3(=O)OCc4cc(C(C)(C)C)cc(C(C)(C)C)c4O3)O2)c(=O)[nH]c1=O (stereo unspecified) | > 50 | 1.1 | > 50 | – |
| Cc1cn(C2C=CC(COP3(=O)OCc4c(Cl)cccc4O3)O2)c(=O)[nH]c1=O (stereo unspecified) | 0.57 | 0.09 | > 50 | – |
| Cc1cccc2c1OP(=O)(OC[C@H]1C=CC(n3cnc4c(NC5CC5)nc(N)nc43)C1)OC2 (single isomer, unassigned) | 1.3 | 0.7 | > 50 | – |
| COc1ccc2c(c1)CO[P@](=O)(OC[C@@H]1C=C[C@H](n3cc(C)c(=O)[nH]c3=O)O1)O2 | > 50 | 0.043 | > 50 | – |
| Cc1cn([C@H]2C=C[C@@H](CO[P@@]3(=O)OCc4cccc(C(C)(C)C)c4O3)O2)c(=O)[nH]c1=O | > 50 | 0.13 | > 50 | – |
| Cc1cccc2c1OP(=O)(OCC(CO)CCn1cnc3c(O)nc(N)nc31)OC2 (stereo unspecified) | > 50 | – | > 50 | EC50 (Vero): 17.7 µM |
| Cc1cccc2c1O[P@@](=O)(OC[C@H]1O[C@@H](n3cc(F)c(=O)[nH]c3=O)C[C@@H]1O)OC2 | – | – | > 50 | EC50 (L1210): 0.04 µM |
| Cc1cn(C2C=CC(COP3(=O)OCc4cc(CCC(=O)OC(C)(C)C)ccc4O3)O2)c(=O)[nH]c1=O (stereo unspecified) | 4.4 | 0.18 | > 50 | – |
| Cc1cccc2c1O[P@@](=O)(OC[C@@H]1C=C[C@H](n3cc(C)c(=O)[nH]c3=O)O1)OC2 | > 50 | 0.08 | > 50 | IC50 (Cholinesterase [1]): > 50 µM; IC50 (Acetylcholinesterase [3]): > 50 µM; IC50 (Acetylcholinesterase [6]): > 50 µM |
| Cc1cn(C2C=CC(COP3(=O)OCc4cc(C(C)(C)C)ccc4O3)O2)c(=O)[nH]c1=O (stereo unspecified) | 5.6 | 0.14 | > 50 | – |
| Cc1cn(C2C=CC(COP3(=O)OCc4c(F)c(C(C)(C)C)cc(C(C)(C)C)c4O3)O2)c(=O)[nH]c1=O (stereo unspecified) | 48 | 0.16 | > 50 | half-life [8]: 6.2 h |
| Cc1cn(C2C=CC(COP3(=O)OCc4cc(CCC(=O)OCc5ccccc5)ccc4O3)O2)c(=O)[nH]c1=O (stereo unspecified) | 22 | 0.08 | > 50 | – |
| COc1ccc2c(c1)CO[P@@](=O)(OC[C@@H]1C=CC(n3cc(C)c(=O)[nH]c3=O)O1)O2 (single isomer, unassigned) | 1.8 | 0.5 | > 50 | – |
| Cc1cccc2c1OP(=O)(OC[C@H](CO)OCn1cnc3c(O)nc(N)nc31)OC2 (stereo partly specified) | > 50 | – | > 50 | EC50 (Vero): 3.3 µM |
| Cc1cn(C2C=CC(COP3(=O)Oc4ccccc4C(CCl)O3)O2)c(=O)[nH]c1=O (stereo unspecified) | 3.9 | 0.19 | > 50 | – |
